# Compound activity: PubChem, Sanford-Burnham Center for Chemical Genomics
# Rows were chosen to be rich in hits. Some 1.3% of all compounds tested hit in one or more screens of this group.
# Diaph inh CS: counter-screen for diaphorase-based assays: diaphorase inhibitors and chemical oxidizers; 0.69% of 190,000 active; inhibition, % at 20 µM; diaphorase resazurin-to-resorufin fluorescence, NADH, 16 min; bacterial (C. kluyveri) enzyme, not human;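 active = primary screen inhibition at 20 µM above a set limit, cut at about 50% in these data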;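 note: plate controls were DMSO with full reaction for no effect and wells lacking NADH for full effect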
#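 Benchmarks: positive control wells lacking NADH, neutral wells with DMSO only. System: bacterial diaphorase enzyme (C. kluyveri). Input: 0.14 U/mL diaphorase, enzyme working solution. Detection: resorufin fluorescence, excitation 544 nm, emission 590 nm. Times: 16-min room-temperature incubation before reading.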
# G6PDH counter: inhibits Leuconostoc G6PDH, flagging false hits in G6PDH-based assays; Purified L. mesenteroides G6PDH, diaphorase/resazurin coupled fluorescence, 45 min; inhibition, % at 5 µM; 0.12% of 200,000 active; in the data active = inhibition above about 50%
# HKDC1 inh: HKDC1 (human) hexokinase inhibition | AID 493160 | Q2TB90 | inhibition, % at 20 µM | 0.16% of 340,000 active | recombinant HKDC1, G6PDH/diaphorase resazurin coupled fluorescence;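 active = inhibition above about 35% when tested at 20 µM, limit read from the data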;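 note: plate controls were DMSO wells with enzyme for no effect and DMSO wells lacking enzyme for full effect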
#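 Assay system – recombinant HKDC1 (HK5) hexokinase enzyme, produced in-house · Input – HKDC1 at 5 µg/mL · Reagent – glucose plus 1 mM ATP as hexokinase substrates · Timing – 90 min reaction incubation at room temperature, dark · Measured by – G6PDH/diaphorase-coupled fluorescence, 1 mM NADP, 100 µM resazurin, 525/613 nm · Benchmarks – DMSO-enzyme wells negative, buffer-substituted wells positive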
# Diaphorase act: counter-screen for diaphorase-based assays: diaphorase activators and chemical reducers. Diaphorase/resazurin coupled assay, resorufin fluorescence, 16 min; active compounds read high; 1 = vehicle wells, 0 = NADH-free wells. activation factor at 20 µM. 0.005% of 190,000 active;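 active = diaphorase activity raised at least twofold by the compound at 20 µM; inactive = activation factor below 2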
#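 test system = bacterial diaphorase enzyme (C. kluyveri) | quantity = enzyme 0.07 U/mL final | reagent = NADH substrate 0.114 mM plus resazurin dye 0.1 mM, final | incubation = 16 min enzyme reaction, ambient temperature | buffer or medium = HEPES pH 7.4 buffer with MgCl2 and Tween 20 | signal = fluorescence of resorufin, 544 nm excitation, 590 nm emission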
# PfGluPho inh: PfG6PD (Plasmodium falciparum) enzyme inhibition; PfGluPho enzyme, NADPH resazurin-diaphorase fluorescence; AID 504690; 0.78% of 350,000 active; inhibition, % at 20 µM;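 active = inhibition reaching at least a set limit at 20 µM in the primary screen, cut at about 59% in these data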;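 note: 0% = DMSO wells with substrate and 100% = DMSO wells lacking glucose-6-phosphate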
# The depositor's hits bear a star; nt = no result shown.
SMILES,Diaph inh CS,G6PDH counter,HKDC1 inh,Diaphorase act,PfGluPho inh
O=C1NCC(Nc2ccc(Br)cc2)C(=O)N1 (stereo not drawn),nt,nt,-8.5,nt,10.8
COc1ccc(-n2c(=S)[nH]c3c(oc4ccccc43)c2=O)cc1,68.5*,4.0,12.3,0.3,40.1
O=c1nc2n(CCO)c3ccccc3cc-2c(=O)[nH]1,nt,nt,1.2,nt,7.6
CCOC(=O)C1(Cc2ccccc2C)CCCN(Cc2cc(OC)c(O)c(OC)c2)C1 (stereo not drawn),11.8,58.6*,-2.8,0.9,39.1
Cc1ccccc1N=Cc1cccc(O)c1O,82.7*,51.7*,-1.7,0.2,46.8
COCCn1c(N)c(N(Cc2ccccc2)C(=O)COc2ccccc2F)c(=O)[nH]c1=O,nt,nt,-6.5,nt,-15.7
Cc1cc(-n2c(C)cc(C(=O)CSc3nnnn3-c3ccccc3)c2C)no1,15.0,3.8,-8.4,0.8,11.7
O=C1CCCc2c1sc1nc3n(c(=O)c21)CCCCC3,5.8,11.2,0.8,0.9,4.9
CCN(CC)S(=O)(=O)c1cc(NC(=O)C2CSC3(C)CCC(=O)N23)ccc1C (stereo not drawn),nt,nt,-2.6,nt,-4.8
Oc1ccc(/C=N/Nc2cc(N3CCOCC3)nc(N3CCOCC3)n2)cc1O,63.7*,37.2,9.3,0.4,7.3
N#Cc1c2n(c3c(=S)nc[nH]c13)CCCCC2,54.3*,4.5,-1.6,0.5,29.6
O=C(O)COc1ccccc1C(Nc1cccnc1)c1cc(Cl)c2cccnc2c1O (stereo not drawn),60.7*,23.2,7.6,0.4,0.7
Cc1ccc(C(=O)NCc2ccc3c(c2)OCO3)o1,nt,nt,-0.7,nt,-15.7
CCOc1cc(CNc2ccc3c(c2)CCC3)ccc1O,21.6,-0.8,1.6,0.8,12.9
CC(C)c1nc2sc3c(=O)[nH]c(=S)[nH]c3c2c2c1CCCC2,nt,nt,27.2,nt,-47.8
CCN(CC)c1ccc(C=Nc2ccc(C)cc2C)c(O)c1,-13.8,19.8,5.3,1.1,16.0
Cc1nc2ccc(NC(=S)NC3CC3)cc2nc1C,19.8,16.7,-7.8,0.8,3.1
COc1ccc2c(=O)c3c(=O)n(Cc4ccco4)c(-c4ccco4)nc3oc2c1,51.7*,3.3,18.6,0.5,24.4
NC(=O)NC(CC(=O)NNC(=O)c1cccs1)c1ccc(Cl)cc1 (stereo not drawn),nt,nt,-10.4,nt,1.1
Cc1cc2cc(C(c3nnnn3Cc3ccco3)N3CCc4ccccc43)c(=O)[nH]c2cc1C (stereo not drawn),82.6*,22.9,20.7,0.2,54.0
COc1cc(C(=O)NC(=S)NNC(=O)c2cnccn2)cc(OC)c1OC,51.1*,-7.8,-32.3,0.5,-5.4
NC(=O)CC(NC(=O)c1ccc(Br)cc1)c1ccc(NC2CCCCCCC2)c([N+](=O)[O-])c1 (stereo not drawn),nt,nt,-0.8,nt,5.3
Cc1ccc(C(=O)N(CC(=O)Nc2ccc(Cl)c(Cl)c2)Cc2ccco2)cc1,11.6,5.5,7.1,0.9,-7.0
Oc1c(CN2CCOCC2)ccc2ccccc12,40.9,60.0*,22.7,0.6,22.2
O=[N+]([O-])c1ccc2c(c1)N([O-])C1(CCCCC1)[N+]2=O,nt,nt,22.8,nt,59.5*
SMILES,Diaph inh CS,G6PDH counter,HKDC1 inh,Diaphorase act,PfGluPho inh
O=C(CSc1ncnc2sc3c(c12)CCCCC3)NCc1ccco1,12.8,2.8,1.0,0.9,-0.6
O=C(COc1ccc(Cl)cc1Cl)N/N=C/c1cccnc1,nt,nt,-4.9,nt,-0.9
CCOc1ccccc1N1CCN(Cc2cccc(OC)c2O)CC1,10.2,-2.7,14.2,0.9,-1.9
COc1cc(OC)cc(C(=O)NCc2cc(C)nc3ccccc23)c1,75.6*,2.1,13.7,0.2,0.3
CSc1nc(SCCO)c2sc3nc(-c4ccco4)c4c(c3c2n1)CC(C)(C)OC4,17.8,12.9,21.3,0.8,34.3
CCCNC(=S)Nc1ccc2nc(-c3ccccn3)c(-c3ccccn3)nc2c1,52.2*,48.7,7.7,0.5,36.2
Cc1c2cnn(CC(=O)NCCCN3CC(C)CC(C)C3)c(=O)c2c(C)n1Cc1ccccc1Cl (stereo not drawn),nt,nt,3.0,nt,-8.2
CC1CCC(NC(=O)CCS(=O)(=O)c2ccc3c(c2)CCN3C(=O)C2CC2)CC1 (stereo not drawn),nt,nt,-3.6,nt,0.6
CCOC(=O)c1cc2c(=O)n3ccccc3nc2n(C(C)C)c1=NC(=O)c1ccncc1,65.3*,-9.2,2.2,0.3,22.0
C[C@@H]1CN([C@H](C)CO)C(=O)CCCn2cc(nn2)CO[C@H]1CN(C)C(=O)C1CC1,nt,nt,nt,nt,-11.2
N#Cc1sc2nc3c(c(-c4ccco4)c2c1N)CCCC3,51.7*,8.1,4.4,0.5,2.5
NC(=O)c1ccc(NC(=O)COC(=O)c2c[nH]c3ccccc23)cc1,nt,nt,-6.8,nt,-3.5
COc1cc(Cl)cc(/C=N/NC(N)=O)c1O,26.2,53.5*,-9.8,0.7,-3.9
NS(=O)(=O)c1ccc(CNC(=O)c2csc3c2CCCC3)cc1,84.9*,0.2,-8.0,0.2,9.9
CC(C)C[C@@H](CN1CCCC1CN1C(=S)NC[C@@H]1Cc1ccc(O)cc1)N1C[C@H](Cc2ccc(O)cc2)N(CCc2ccccc2)C1=S (stereo partly drawn),nt,nt,-3.5,nt,16.0
CCOc1ccc(-c2cn(-c3ccccc3OC)c(=S)[nH]2)cc1,nt,nt,5.6,nt,13.8
Oc1c(Cl)cc(Cl)c2cccnc12,44.3,29.6,-4.2,0.6,1.4
CCC(C)(C)n1nnnc1C(c1cc2ccc(OC)cc2[nH]c1=O)N1CCc2ccccc2C1 (stereo not drawn),47.0,3.5,10.9,0.5,7.0
O=C(Nc1ccc(N2CCCC2)cc1)C(Cl)c1ccccc1 (stereo not drawn),29.8,0.6,7.9,0.7,87.6*
COc1ccc(CN2C(=O)c3cccnc3C2Nc2cc(Cl)ccc2OC)cc1 (stereo not drawn),19.3,-18.8,51.7*,0.8,7.2
C=CCC[C@H](Cc1ccc(F)cc1)C(=O)OC[C@@H](Cc1c[nH]c2ccccc12)NC(=O)[C@@H](CC=C)CC(=O)NCCO,nt,nt,2.4,nt,26.0
Cc1cc(C)c(C(N)=O)c(Nc2cccc3ccccc23)n1,91.4*,4.4,-2.8,0.1,3.9
Fc1ccc(-[n+]2nc(Nc3ccccc3)sc2-c2c(Cl)cccc2Cl)cc1,nt,nt,1.7,nt,63.7*
CSc1nc(N(CCO)CCO)c2sc3nc(-c4ccco4)c4c(c3c2n1)CCC4,53.6*,7.2,36.6*,0.5,40.3
Cc1ccc(N=Cc2cccc(O)c2O)c(C)c1,66.7*,54.5*,nt,0.3,nt
SMILES,Diaph inh CS,G6PDH counter,HKDC1 inh,Diaphorase act,PfGluPho inh
N#Cc1ccc(N)cc1OCCCN1CCCCC1,nt,nt,-5.4,nt,-20.7
Cc1ccccc1NC(=S)Nc1cccc2cnccc12,52.1*,20.7,13.4,0.5,34.8
O=c1[nH]cc(CCCc2ccccc2)c(=O)[nH]1,nt,nt,nt,nt,-2.5
O=C1Nc2ccccc2N=C(c2ccccc2)C1Br (stereo not drawn),7.0,16.3,-5.8,0.9,18.9
CCOc1c(O)ccc(/C=C2\SC(=S)NC2=O)c1[N+](=O)[O-],53.7*,15.7,-14.2,0.5,30.2
COc1cc(NC(=S)N2CCC(C(N)=O)CC2)c(OC)cc1Cl,54.8*,-2.1,-0.9,0.5,7.0
O=C(CCCCn1cnc2c(=S)nc[nH]c21)Nc1ccc(C(=O)O)c(O)c1,nt,nt,0.1,nt,33.0
